Measured values: ChEMBL document CHEMBL1914346, “Discovery and synthesis of novel substituted benzocoumarins as orally active lipid modulating agents” (Bioorg Med Chem Lett, 2011)

Legend:
[1] = system: Syrian golden hamster; test: Antidyslipidemic activity in high fat diet-fed dyslipidemic syrian golden hamster model assessed as increase in serum HDL level at 10 mg/kg, po administered once daily for 7 days relative to vehicle treated control; format: functional, Mesocricetus auratus
Outline: (§1)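 Male Golden Syrian hamsters, 12 weeks old, 110 ± 10 g, eight per group, fed high-fat diet plus fructose daily on days 1–10. Oral dosing once daily on days 4–10 in 0.1% gum acacia; HFD-fed vehicle animals served as controls. After the last dose, retro-orbital blood was taken into EDTA and plasma lipids were measured enzymatically on an autoanalyzer. Results are % change versus HFD controls; t-test/ANOVA, p<0.05.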

[2] = system: Syrian golden hamster; test: Antidyslipidemic activity in high fat diet-fed dyslipidemic syrian golden hamster model assessed as decrease in serum LDL level at 10 mg/kg, po administered once daily for 7 days relative to vehicle treated control; format: functional, Mesocricetus auratus; parameters: scale not given: the % may be the effect or the level left; outline: as §1
[3] = molecular target: T1, 3-hydroxy-3-methylglutaryl-coenzyme A reductase (Homo sapiens) (UniProt P04035); test: Inhibition of HMG-CoA reductase using HMG-CoA as substrate at 100 uM
T1 sequence (whole entry): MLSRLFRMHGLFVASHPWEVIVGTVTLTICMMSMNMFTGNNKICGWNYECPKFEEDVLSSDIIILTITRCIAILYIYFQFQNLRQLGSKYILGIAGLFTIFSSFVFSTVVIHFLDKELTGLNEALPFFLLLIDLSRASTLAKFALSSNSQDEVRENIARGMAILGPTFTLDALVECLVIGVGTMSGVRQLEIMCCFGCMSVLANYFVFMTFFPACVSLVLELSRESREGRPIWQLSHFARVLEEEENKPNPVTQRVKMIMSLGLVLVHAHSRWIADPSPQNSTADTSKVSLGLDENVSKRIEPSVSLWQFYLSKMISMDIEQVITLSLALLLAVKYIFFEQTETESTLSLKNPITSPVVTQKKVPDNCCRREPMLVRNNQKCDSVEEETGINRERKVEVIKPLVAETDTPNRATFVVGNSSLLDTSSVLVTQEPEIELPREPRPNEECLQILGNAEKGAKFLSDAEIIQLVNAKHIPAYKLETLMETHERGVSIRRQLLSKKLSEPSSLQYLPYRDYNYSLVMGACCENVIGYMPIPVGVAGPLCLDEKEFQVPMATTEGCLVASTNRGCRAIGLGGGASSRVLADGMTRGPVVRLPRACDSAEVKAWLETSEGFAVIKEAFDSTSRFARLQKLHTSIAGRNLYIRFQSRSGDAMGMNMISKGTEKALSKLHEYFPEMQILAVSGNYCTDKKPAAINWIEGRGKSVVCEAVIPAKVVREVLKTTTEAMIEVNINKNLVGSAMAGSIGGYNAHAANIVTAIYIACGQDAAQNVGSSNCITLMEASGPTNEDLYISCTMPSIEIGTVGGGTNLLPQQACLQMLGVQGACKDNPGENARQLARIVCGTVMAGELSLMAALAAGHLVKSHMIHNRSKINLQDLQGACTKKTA
Outline: (§2)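 HMG-CoA reductase kit assay using supplied HMGR enzyme, HMG-CoA substrate, NADPH and assay buffer. Test concentrations were 5, 10, 25, 50 and 100 µM, with % inhibition recorded at each.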

[4] = system: Syrian golden hamster; test: Antidyslipidemic activity in high fat diet-fed dyslipidemic syrian golden hamster model assessed as decrease in serum LDL level at 2.5 mg/kg relative to vehicle treated control; format: functional, Mesocricetus auratus; parameters: scale not given: the % may be the effect or the level left
Outline: (§3)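 Dose-response run on a separate set of high-fat/fructose-fed male Golden Syrian hamsters given oral doses of 2.5, 5, 10 and 25 mg/kg. Plasma TC, TG, HDL-C and LDL-C were measured by standard enzymatic methods on a clinical autoanalyzer. HDL/TC ratio was calculated. Results are % change relative to HFD-fed vehicle (gum acacia) controls.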

[5] = system: Syrian golden hamster; test: Antidyslipidemic activity in high fat diet-fed dyslipidemic syrian golden hamster model assessed as decrease in serum triglyceride level at 10 mg/kg relative to vehicle treated control; format: functional, Mesocricetus auratus; parameters: scale not given: the % may be the effect or the level left; outline: as §3
[6] = system: Syrian golden hamster; test: Antidyslipidemic activity in high fat diet-fed dyslipidemic syrian golden hamster model assessed as decrease in serum LDL level at 25 mg/kg relative to vehicle treated control; format: functional, Mesocricetus auratus; parameters: scale not given: the % may be the effect or the level left; outline: as §3
[7] = molecular target: T1, 3-hydroxy-3-methylglutaryl-coenzyme A reductase (Homo sapiens); test: Inhibition of HMG-CoA reductase using HMG-CoA as substrate at 25 uM; outline: as §2
[8] = system: Syrian golden hamster; test: Antidyslipidemic activity in high fat diet-fed dyslipidemic syrian golden hamster model assessed as decrease in serum total cholesterol level at 10 mg/kg, po administered once daily for 7 days relative to vehicle treated control; format: functional, Mesocricetus auratus; parameters: scale not given: the % may be the effect or the level left; outline: as §1
[9] = system: Syrian golden hamster; test: Antidyslipidemic activity in high fat diet-fed dyslipidemic syrian golden hamster model assessed as decrease in serum total cholesterol level at 25 mg/kg relative to vehicle treated control; format: functional, Mesocricetus auratus; parameters: scale not given: the % may be the effect or the level left; outline: as §3
[10] = system: Syrian golden hamster; test: Antidyslipidemic activity in high fat diet-fed dyslipidemic syrian golden hamster model assessed as decrease in serum LDL level at 5 mg/kg relative to vehicle treated control; format: functional, Mesocricetus auratus; parameters: scale not given: the % may be the effect or the level left; outline: as §3
[11] = system: Syrian golden hamster; test: Antidyslipidemic activity in high fat diet-fed dyslipidemic syrian golden hamster model assessed as decrease in serum triglyceride level at 5 mg/kg relative to vehicle treated control; format: functional, Mesocricetus auratus; parameters: scale not given: the % may be the effect or the level left; outline: as §3
[12] = Antioxidant activity assessed as trolox equivalent by TEAC assay; format: functional
[13] = system: Syrian golden hamster; test: Antidyslipidemic activity in high fat diet-fed dyslipidemic syrian golden hamster model assessed as increase in serum ratio of HDL/total cholesterol level at 5 mg/kg relative to vehicle treated control; format: functional, Mesocricetus auratus; outline: as §3
[14] = system: Syrian golden hamster; test: Toxicity in syrian golden hamster; format: organism-based, Mesocricetus auratus; details: in vivo
Outline: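 HFD-fed male Golden Syrian hamsters, eight per group, dosed orally at 10 mg/kg once daily for 7 days in 0.1% gum acacia. Body weight was recorded daily and food intake was monitored, then compared with HFD vehicle controls.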

[15] = system: Syrian golden hamster; test: Antidyslipidemic activity in high fat diet-fed dyslipidemic syrian golden hamster model assessed as decrease in serum total cholesterol level at 10 mg/kg relative to vehicle treated control; format: functional, Mesocricetus auratus; parameters: scale not given: the % may be the effect or the level left; outline: as §3
[16] = system: Syrian golden hamster; test: Antidyslipidemic activity in high fat diet-fed dyslipidemic syrian golden hamster model assessed as increase in serum ratio of HDL/total cholesterol level at 25 mg/kg relative to vehicle treated control; format: functional, Mesocricetus auratus; outline: as §3
[17] = system: Syrian golden hamster; test: Antidyslipidemic activity in high fat diet-fed dyslipidemic syrian golden hamster model assessed as increase in serum ratio of HDL/total cholesterol level at 10 mg/kg relative to vehicle treated control; format: functional, Mesocricetus auratus; outline: as §3
[18] = system: Syrian golden hamster; test: Antidyslipidemic activity in high fat diet-fed dyslipidemic syrian golden hamster model assessed as increase in serum ratio of serum HDL/total cholesterol level at 10 mg/kg, po administered once daily for 7 days relative to vehicle treated control; format: functional, Mesocricetus auratus; outline: as §1
[19] = molecular target: T1, 3-hydroxy-3-methylglutaryl-coenzyme A reductase (Homo sapiens); test: Inhibition of HMG-CoA reductase using HMG-CoA as substrate at 5 uM; outline: as §2
[20] = system: Syrian golden hamster; test: Antidyslipidemic activity in high fat diet-fed dyslipidemic syrian golden hamster model assessed as decrease in serum total cholesterol level at 5 mg/kg relative to vehicle treated control; format: functional, Mesocricetus auratus; parameters: scale not given: the % may be the effect or the level left; outline: as §3
[21] = system: Syrian golden hamster; test: Antidyslipidemic activity in high fat diet-fed dyslipidemic syrian golden hamster model assessed as decrease in serum triglyceride level at 25 mg/kg relative to vehicle treated control; format: functional, Mesocricetus auratus; parameters: scale not given: the % may be the effect or the level left; outline: as §3
[22] = system: Syrian golden hamster; test: Antidyslipidemic activity in high fat diet-fed dyslipidemic syrian golden hamster model assessed as decrease in serum triglyceride level at 2.5 mg/kg relative to vehicle treated control; format: functional, Mesocricetus auratus; parameters: scale not given: the % may be the effect or the level left; outline: as §3
[23] = system: Syrian golden hamster; test: Antidyslipidemic activity in high fat diet-fed dyslipidemic syrian golden hamster model assessed as decrease in serum triglyceride level at 10 mg/kg, po administered once daily for 7 days relative to vehicle treated control; format: functional, Mesocricetus auratus; parameters: scale not given: the % may be the effect or the level left; outline: as §1
[24] = system: Syrian golden hamster; test: Antidyslipidemic activity in high fat diet-fed dyslipidemic syrian golden hamster model assessed as increase in serum ratio of HDL/total cholesterol level at 2.5 mg/kg relative to vehicle treated control; format: functional, Mesocricetus auratus; outline: as §3
[25] = system: Syrian golden hamster; test: Antidyslipidemic activity in high fat diet-fed dyslipidemic syrian golden hamster model assessed as decrease in serum total cholesterol level at 2.5 mg/kg relative to vehicle treated control; format: functional, Mesocricetus auratus; parameters: scale not given: the % may be the effect or the level left; outline: as §3
[26] = system: Syrian golden hamster; test: Antidyslipidemic activity in high fat diet-fed dyslipidemic syrian golden hamster model assessed as decrease in serum LDL level at 10 mg/kg relative to vehicle treated control; format: functional, Mesocricetus auratus; parameters: scale not given: the % may be the effect or the level left; outline: as §3
[27] = molecular target: T1, 3-hydroxy-3-methylglutaryl-coenzyme A reductase (Homo sapiens); test: Inhibition of HMG-CoA reductase using HMG-CoA as substrate at 50 uM; outline: as §2
[28] = molecular target: T1, 3-hydroxy-3-methylglutaryl-coenzyme A reductase (Homo sapiens); test: Inhibition of HMG-CoA reductase using HMG-CoA as substrate at 10 uM; outline: as §2

With `COc1ccc(CN/C=C2\C=C(C=O)c3c(ccc4c(C)cc(=O)oc34)C2=O)cc1` the Activity [1] was 1%, the Activity [2] was 54% and the inhibition [3] was 63.8%. It also gave an Activity [4] of 3%, an Activity [5] of 58% and an Activity [6] of 19%. It also gave an inhibition [7] of 40.3%, an Activity [8] of 47% and an Activity [9] of 45%. For the same molecule, the Activity [10] was 8%, the Activity [11] was 38% and the Activity [12] was 1.36 mM. For the same molecule, the Activity [13] was 26%, the Activity [14] was “Non-toxic” and the Activity [15] was 39%. For the same molecule, the Activity [16] was 86%, the Activity [17] was 71% and the Activity [18] was 80%. It also gave an inhibition [19] of 26.1%, an Activity [20] of 18% and an Activity [21] of 61%. It also gave an Activity [22] of 35%, an Activity [23] of 70% and an Activity [24] of 18%. The Activity [25] was 19%, the Activity [26] was 14% and the inhibition [27] was 50.1%. For the same molecule, the inhibition [28] was 34.2%.
